Results taken from ChEMBL document CHEMBL4270612, “Discovery of dual GyrB/ParE inhibitors active against Gram-negative bacteria” (Eur J Med Chem, 2018).
In brackets after ≈: the same amount, converted by molar mass.

Columns and labels:
Escherichia coli = experiment: Antibacterial activity against Escherichia coli after 24 hrs by broth microdilution method; assay type: functional
How it was run: (§1)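 Broth microdilution per CLSI. Bacterial suspension adjusted to 1×10^6 CFU/mL in cation-adjusted Mueller–Hinton broth and mixed 1:1 with 2-fold serial compound dilutions. Final DMSO 2.5% v/v. Plates incubated at 35 °C with shaking at 140 rpm for 24 h.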

Pseudomonas aeruginosa [1] = experiment: Antibacterial activity against Pseudomonas aeruginosa ARC3502 after 24 hrs by broth microdilution method; assay type: functional; conditions: ARC3502, 24 h
How it was run: (§2)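 Broth microdilution per CLSI. Bacterial suspension adjusted to 1×10^6 CFU/mL in cation-adjusted Mueller–Hinton broth and mixed 1:1 with 2-fold serial compound dilutions. Plates incubated at 35 °C with shaking at 140 rpm for 24 h.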

Acinetobacter baumannii [2] = experiment: Antibacterial activity against Acinetobacter baumannii ARC3882 after 24 hrs by broth microdilution method; assay type: functional; conditions: ARC3882, 24 h; how it was run: as §1
Acinetobacter baumannii [3] = experiment: Antibacterial activity against Acinetobacter baumannii ARC2675 after 24 hrs by broth microdilution method; assay type: functional; conditions: ARC2675, 24 h; how it was run: as §2
Streptococcus pyogenes = experiment: Antibacterial activity against Streptococcus pyogenes ARC838 after 24 hrs by broth microdilution method; assay type: functional; conditions: ARC838, 24 h; how it was run: as §2
Pseudomonas aeruginosa [4] = experiment: Antibacterial activity against Pseudomonas aeruginosa ARC3925 after 24 hrs by broth microdilution method; assay type: functional; conditions: ARC3925, 24 h; how it was run: as §2
Acinetobacter baumannii [5] = experiment: Antibacterial activity against Acinetobacter baumannii ARC3513 after 24 hrs by broth microdilution method; assay type: functional; conditions: ARC3513, 24 h; how it was run: as §1
Staphylococcus aureus = experiment: Antibacterial activity against Staphylococcus aureus ATCC 29213 after 24 hrs in presence of 2% human albumin by broth microdilution method; assay type: functional; conditions: ATCC 29213, 24 h
Acinetobacter baumannii [6] = experiment: Antibacterial activity against Acinetobacter baumannii ARC3484 after 24 hrs by broth microdilution method; assay type: functional; conditions: ARC3484, 24 h; how it was run: as §2
Pseudomonas aeruginosa [7] = experiment: Antibacterial activity against Pseudomonas aeruginosa ARC4068 after 24 hrs by broth microdilution method; assay type: functional; conditions: ARC4068, 24 h; how it was run: as §2
Acinetobacter baumannii [8] = experiment: Antibacterial activity against Acinetobacter baumannii ARC3495 after 24 hrs by broth microdilution method; assay type: functional; conditions: ARC3495, 24 h; how it was run: as §1
Pseudomonas aeruginosa [9] = experiment: Antibacterial activity against Pseudomonas aeruginosa ARC3756 after 24 hrs by broth microdilution method; assay type: functional; conditions: ARC3756, 24 h; how it was run: as §2
Acinetobacter baumannii [10] = experiment: Antibacterial activity against Acinetobacter baumannii ARC3659 after 24 hrs by broth microdilution method; assay type: functional; conditions: ARC3659, 24 h; how it was run: as §1
Haemophilus influenzae = experiment: Antibacterial activity against Haemophilus influenzae ATCC 49247 after 24 hrs by broth microdilution method; assay type: functional; conditions: ATCC 49247, 24 h; how it was run: as §1
Acinetobacter baumannii [11] = experiment: Antibacterial activity against Acinetobacter baumannii ARC2674 after 24 hrs by broth microdilution method; assay type: functional; conditions: ARC2674, 24 h; how it was run: as §1
Klebsiella pneumoniae = experiment: Antibacterial activity against Klebsiella pneumoniae ARC1865 after 24 hrs by broth microdilution method; assay type: functional; conditions: ARC1865, 24 h; how it was run: as §1
Streptococcus pneumoniae = experiment: Antibacterial activity against Streptococcus pneumoniae ATCC 49619 after 24 hrs by broth microdilution method; assay type: functional; conditions: ATCC 49619, 24 h; how it was run: as §1
[12] = Dissociation constant, pKa of compound by pH metric method; assay type: physicochemical
How it was run: (§3)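 Potentiometric (pH-metric) titration on an automated titrator, Gold Standard pH metric assay, run in triplicate.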

Pseudomonas aeruginosa [13] = experiment: Antibacterial activity against Pseudomonas aeruginosa ARC3612 after 24 hrs by broth microdilution method; assay type: functional; conditions: ARC3612, 24 h; how it was run: as §1
[14] = Dissociation constant, acidic pKa of compound by pH metric method; assay type: physicochemical; how it was run: as §3
[15] = Dissociation constant, basic pKa of compound by pH metric method; assay type: physicochemical; how it was run: as §3

SMILES	MIC (Escherichia coli) [µg/mL]	MIC (Pseudomonas aeruginosa [1]) [µg/mL]	MIC (Acinetobacter baumannii [2]) [µg/mL]	MIC (Acinetobacter baumannii [3]) [µg/mL]	MIC (Streptococcus pyogenes) [µg/mL]	MIC (Pseudomonas aeruginosa [4]) [µg/mL]	MIC (Acinetobacter baumannii [5]) [µg/mL]	MIC (Staphylococcus aureus) [µg/mL]	MIC (Acinetobacter baumannii [6]) [µg/mL]	MIC (Pseudomonas aeruginosa [7]) [µg/mL]	MIC (Acinetobacter baumannii [8]) [µg/mL]	MIC (Pseudomonas aeruginosa [9]) [µg/mL]	MIC (Acinetobacter baumannii [10]) [µg/mL]	MIC (Haemophilus influenzae) [µg/mL]	MIC (Acinetobacter baumannii [11]) [µg/mL]	MIC (Klebsiella pneumoniae) [µg/mL]	MIC (Streptococcus pneumoniae) [µg/mL]	MIC (Pseudomonas aeruginosa [13]) [µg/mL]	pKa [14]	pKa [15]	also measured
CCNC(=O)Nc1cc(-c2nc(C(F)(F)F)cs2)c(-c2cc3ncccc3nc2N2C3CCC2CN(C)C3)cn1	2.27 (≈ 3.99 µM)	16 (≈ 28.1 µM)	2 (≈ 3.52 µM)	4 (≈ 7.03 µM)	< 0.06	16 (≈ 28.1 µM)	8 (≈ 14.1 µM)	< 0.06	4 (≈ 7.03 µM)	16 (≈ 28.1 µM)	2 (≈ 3.52 µM)	16 (≈ 28.1 µM)	2 (≈ 3.52 µM)	0.25 (≈ 0.44 µM)	4 (≈ 7.03 µM)	64 (≈ 113 µM)	< 0.06	32 (≈ 56.3 µM)	–	–	pKa [12]: 7.8
CCNC(=O)Nc1cc(-c2nc(C3CC3)cs2)c(-c2cc(-c3n[nH]c(=O)o3)cnc2N2C3CCC2CN(C)C3)cn1	0.57 (≈ 0.994 µM)	4 (≈ 6.97 µM)	1 (≈ 1.74 µM)	2 (≈ 3.49 µM)	< 0.06	4 (≈ 6.97 µM)	4 (≈ 6.97 µM)	< 0.06	2 (≈ 3.49 µM)	4 (≈ 6.97 µM)	0.5 (≈ 0.872 µM)	4 (≈ 6.97 µM)	1 (≈ 1.74 µM)	< 0.06	4 (≈ 6.97 µM)	16 (≈ 27.9 µM)	< 0.06	4 (≈ 6.97 µM)	6.7	7.9	–
CCNC(=O)Nc1cc(-c2nc(C(F)(F)F)cs2)c(-c2cc(-c3n[nH]c(=O)o3)cnc2N2C3CCC2CN(C)C3)cn1	1.2 (≈ 1.99 µM)	8 (≈ 13.3 µM)	1 (≈ 1.66 µM)	4 (≈ 6.65 µM)	< 0.06	8 (≈ 13.3 µM)	4 (≈ 6.65 µM)	< 0.06	2 (≈ 3.32 µM)	8 (≈ 13.3 µM)	0.5 (≈ 0.831 µM)	8 (≈ 13.3 µM)	1 (≈ 1.66 µM)	< 0.06	4 (≈ 6.65 µM)	32 (≈ 53.2 µM)	< 0.06	8 (≈ 13.3 µM)	6.7	7.8	–
